# Experimental data collected from several papers.
# Each line is one published result; the experiments were not run side by side.
# Target: Inhibitor of nuclear factor kappa-B kinase subunit beta (IKBKB, Homo sapiens, UniProt O14920)
# Residues used in one study (O14920 1-756): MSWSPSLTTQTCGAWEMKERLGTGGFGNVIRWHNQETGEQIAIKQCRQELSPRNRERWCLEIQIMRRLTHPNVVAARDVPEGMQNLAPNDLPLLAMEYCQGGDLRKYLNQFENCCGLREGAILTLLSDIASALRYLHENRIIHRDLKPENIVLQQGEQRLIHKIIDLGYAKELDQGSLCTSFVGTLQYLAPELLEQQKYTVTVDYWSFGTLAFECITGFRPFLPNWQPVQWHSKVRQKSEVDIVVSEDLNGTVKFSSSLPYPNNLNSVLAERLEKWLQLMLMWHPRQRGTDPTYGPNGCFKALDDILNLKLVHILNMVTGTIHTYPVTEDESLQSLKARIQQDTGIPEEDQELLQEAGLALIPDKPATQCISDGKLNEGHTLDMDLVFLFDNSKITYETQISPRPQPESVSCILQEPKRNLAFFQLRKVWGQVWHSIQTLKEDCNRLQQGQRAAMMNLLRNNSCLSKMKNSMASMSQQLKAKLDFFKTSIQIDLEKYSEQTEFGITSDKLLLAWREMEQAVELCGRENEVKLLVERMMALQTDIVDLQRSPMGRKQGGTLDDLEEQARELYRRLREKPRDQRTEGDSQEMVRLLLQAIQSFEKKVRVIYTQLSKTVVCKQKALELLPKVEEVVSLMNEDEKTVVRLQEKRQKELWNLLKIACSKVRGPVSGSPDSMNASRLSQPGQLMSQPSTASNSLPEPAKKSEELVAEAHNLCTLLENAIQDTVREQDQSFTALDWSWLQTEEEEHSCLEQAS
SMILES,observed,method,concentration,remaining binding [%]
CN(C)CC#Cc1ccc(OCCCc2sc(N3CCc4cccc(C(=O)Nc5nc6ccccc6s5)c4C3)nc2C(=O)O)c(F)c1,cell-free assay,competition with immobilised ligand,1 µM,72
Cc1cnn2ncc(-c3ccnc(N(C)C)n3)c2c1,binding,competition with immobilised ligand,1 µM,53
CN(C)c1ncnc(-c2ccc3nc(Nc4cc(CN5CCN(C(=O)CC(F)(F)F)CC5)ccn4)[nH]c3c2)c1Cl,cell-free assay,competition with immobilised ligand,1 µM,80
C[C@@H]1CN(c2ccc3ncc(-c4ccc5[nH]nc(C6CC6)c5c4)n3n2)C[C@H](C)O1,binding,competition with immobilised ligand,50 nM,88
O=C(NCC1CCOCC1)c1n[nH]cc1NC(=O)c1c(F)cccc1F,binding,competition with immobilised ligand,1 µM,92
CNC(=O)Nc1ccc2c(c1)CC[C@@]21OC(=O)N(CC(=O)N(Cc2ccc(F)cc2)[C@@H](C)C(F)(F)F)C1=O,cell-free assay,competition with immobilised ligand,1 µM,83
O=C(NCCCN1CCOCC1)c1ccc(Nc2nccc(-c3cc4ccccc4s3)n2)cc1,binding,competition with immobilised ligand,1 µM,5.1
Cc1c(NC(=O)c2cc(C(N)=O)nc3cc(F)ccc23)c(C(F)(F)F)nn1Cc1ccc(C(C)(C)C)cc1,cell-free assay,competition with immobilised ligand,1 µM,100
O=C(c1ccc(Nc2ncc(Cl)c(-c3cc4ccccc4s3)n2)cc1)N1CCC(N2CCCC2)CC1,binding,competition with immobilised ligand,1 µM,0.1
C[C@@H]1CCN(c2nccc(-c3cnn4ncccc34)n2)C1,binding,competition with immobilised ligand,1 µM,77
CC(C)(C)c1ccc(-c2nc(CBr)nn2-c2cccc(O)c2)cc1,cell-free assay,competition with immobilised ligand,10 µM,70
N[C@H]1CCN(c2nccc(-c3cnn4ncccc34)n2)C1,binding,competition with immobilised ligand,1 µM,91
COc1cnc(Nc2cccc(S(N)(=O)=O)c2)nc1N1CCN(c2ccccc2)CC1,binding,competition with immobilised ligand,1 µM,94
FC(F)(F)Oc1cccc(-c2cnc3ccc(-c4ccncc4)nn23)c1,cell-free assay,competition with immobilised ligand,5 µM,56
CSc1cccnc1N1CCN(Cc2nc3ccccc3[nH]2)CC1,cell-free assay,competition with immobilised ligand,1 µM,86
CN(C)c1ncc(F)c(-c2cnn3ncccc23)n1,binding,competition with immobilised ligand,1 µM,80
CNCc1ccccc1-c1csc([C@H](C)Nc2nc(C)nc3cc(OC)c(OC)cc23)c1,cell-free assay,competition with immobilised ligand,1 µM,83
c1cncc(-c2cccc(Nc3nccc(NC4CCCCC4)n3)c2)c1,binding,competition with immobilised ligand,10 µM,89
CCCOc1ccc([C@H]2[C@H](C(=O)O)[C@@H](c3ccc4c(c3)OCO4)CN2CC(=O)Nc2c(CC)cccc2CC)cc1,cell-free assay,competition with immobilised ligand,1 µM,77
F[C@@H]1CCN(c2nccc(-c3cnn4ncccc34)n2)C1,binding,competition with immobilised ligand,1 µM,100
C[C@@H](c1ccc(-n2cnc3c(N)ncnc32)cc1)N1CCc2nn(C)c(Cc3ccccc3)c2C1=O,binding,competition with immobilised ligand,0.1 µM,68
c1cnn2ncc(-c3ccnc(N4CCC45COC5)n3)c2c1,binding,competition with immobilised ligand,1 µM,40
O=C(O)c1cc(-c2ccc(C3CCNCC3)cc2)c2ccc(-c3ccc(C(F)(F)F)cc3)cc2c1,cell-free assay,competition with immobilised ligand,1 µM,100
CN(c1nccc(-c2cnn3ncccc23)n1)C1CC1,binding,,1 µM,100
Cc1cnc(Nc2ccc(C(=O)N3CCC(N4CCCC4)CC3)cc2)nc1-c1cc2ccccc2s1,binding,competition with immobilised ligand,1 µM,0
